Results on one molecule are retold here after ChEMBL document CHEMBL5252513, “Identification of a Benzoisoxazoloazepine Inhibitor (CPI-0610) of the Bromodomain and Extra-Terminal (BET) Family as a Candidate for Human Clinical Trials” (J Med Chem, 2016).

One data set addresses CREB-binding protein (Homo sapiens, UniProt Q92793). The experiment in a line: Binding affinity to CBP bromodomain (unknown origin) incubated for 60 mins by TR-FRET assay.
The nature of data set [1]: Cmax in mouse at 30 mg/kg,po. Further details: dose 30 mg/kg, route po. The conditions noted are these: in vivo. It counts as ADME, organism-based.
Data set [2] can be described thus: Volume of distribution at steady state in rat at 1 mg/kg,iv. It counts as ADME, organism-based. The following applies: in vivo, read-out: Vdss.
The nature of data set [3]: Intrinsic clearance in mouse liver microsomes. It counts as ADME, Microsome. The following applies: read-out: CLH.
Data set [4] in a line: Intrinsic clearance in dog liver microsomes. It counts as ADME, Canis lupus familiaris, Microsome. The following applies: read-out: CLH.
The nature of data set [5]: Intrinsic clearance in rat liver microsomes. In kind it is ADME, Microsome.
Data set [6] in a line: Oral bioavailability in dog at 2.5 mg/kg. The conditions noted are these: in vivo. It counts as ADME, organism-based, Canis lupus familiaris.
A short description of data set [7]: AUC (0 to infinity) in dog at 2.5 mg/kg,po. It counts as ADME, organism-based, Canis lupus familiaris. Further details: dose 2.5 mg/kg, route po. The conditions noted are these: in vivo.
The nature of data set [8]: Tmax in mouse at 10 mg/kg,sc. In kind it is ADME, organism-based. The conditions noted are these: in vivo.
For data set [9], the target named is SWI/SNF-related matrix-associated actin-dependent regulator of chromatin subfamily A member 4 (Homo sapiens, UniProt P51532). The data set is described as follows: Binding affinity to BRG1 bromodomain (unknown origin) incubated for 60 mins by TR-FRET assay.
The target in data set [10] is T1, Transcription intermediary factor 1-alpha (Homo sapiens, UniProt O15164).
T1 sequence (O15164 whole entry): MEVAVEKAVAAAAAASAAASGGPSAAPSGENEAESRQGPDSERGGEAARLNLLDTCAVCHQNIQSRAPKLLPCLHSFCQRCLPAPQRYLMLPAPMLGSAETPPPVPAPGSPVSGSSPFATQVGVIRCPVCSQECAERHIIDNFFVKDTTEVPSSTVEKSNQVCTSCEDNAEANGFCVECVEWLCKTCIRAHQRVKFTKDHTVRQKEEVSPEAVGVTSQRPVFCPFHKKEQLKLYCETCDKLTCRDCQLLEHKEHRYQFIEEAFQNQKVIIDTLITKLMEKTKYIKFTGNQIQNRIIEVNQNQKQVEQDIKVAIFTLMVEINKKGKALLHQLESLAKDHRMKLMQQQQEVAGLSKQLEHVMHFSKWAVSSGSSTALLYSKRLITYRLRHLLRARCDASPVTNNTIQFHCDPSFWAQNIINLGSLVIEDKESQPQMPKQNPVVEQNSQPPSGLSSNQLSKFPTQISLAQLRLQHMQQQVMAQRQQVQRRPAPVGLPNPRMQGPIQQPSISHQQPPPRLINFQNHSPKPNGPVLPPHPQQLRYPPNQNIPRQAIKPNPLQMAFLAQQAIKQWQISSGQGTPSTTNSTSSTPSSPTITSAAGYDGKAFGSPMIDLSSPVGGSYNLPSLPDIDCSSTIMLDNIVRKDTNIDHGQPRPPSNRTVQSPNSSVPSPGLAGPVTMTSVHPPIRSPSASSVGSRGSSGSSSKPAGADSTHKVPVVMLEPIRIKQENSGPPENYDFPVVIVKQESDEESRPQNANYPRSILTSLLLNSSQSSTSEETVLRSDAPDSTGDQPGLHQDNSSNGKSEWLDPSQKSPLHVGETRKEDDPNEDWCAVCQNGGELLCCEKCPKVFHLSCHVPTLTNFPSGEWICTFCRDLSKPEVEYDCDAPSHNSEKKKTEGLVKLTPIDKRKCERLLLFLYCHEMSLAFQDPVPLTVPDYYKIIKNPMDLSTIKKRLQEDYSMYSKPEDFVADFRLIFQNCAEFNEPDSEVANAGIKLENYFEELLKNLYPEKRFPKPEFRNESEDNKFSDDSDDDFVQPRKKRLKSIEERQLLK
The data set is described as follows: Binding affinity to TRIM24 bromodomain (unknown origin) incubated for 60 mins by TR-FRET assay.

The target in data set [11] is Bromodomain-containing protein 8 (Homo sapiens, UniProt Q9H0E9). The data set is described as follows: Binding affinity to BRD8 bromodomain (unknown origin) incubated for 60 mins by TR-FRET assay.
Another data set concerns MV4-11. The experiment in a line: Antitumor activity against human MV4-11 cells xenografted in BALB/c mouse assessed as modest tumor growth inhibition at 10 mg/kg,sc BID for 28 days. It counts as functional, organism-based. The following applies: time 28.0 day.
Data set [12] can be described thus: Toxicity against BALB/c mouse plasma xenografted with human MV4-11 cells assessed as body weight loss at 10 mg/kg,sc BID in presence of doxorubicin at 2 mg/kg,iv BIW for 28 days. In kind it is organism-based. The following applies: in vivo, 672 h, time 28 day. The essentials:
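MV-4-11 acute myeloid leukemia mouse xenograft; BET inhibitor given subcutaneously 10 mg/kg twice daily, doxorubicin 2 mg/kg IV twice weekly, alone or combined, for 28 days; body weight change (%) tracked over treatment against vehicle.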

The source made the active and inactive calls. The rule behind the calls is not given here.

SWI/SNF-related matrix-associated actin-dependent regulator of chromatin subfamily A member 4, sequence (P51532 whole entry): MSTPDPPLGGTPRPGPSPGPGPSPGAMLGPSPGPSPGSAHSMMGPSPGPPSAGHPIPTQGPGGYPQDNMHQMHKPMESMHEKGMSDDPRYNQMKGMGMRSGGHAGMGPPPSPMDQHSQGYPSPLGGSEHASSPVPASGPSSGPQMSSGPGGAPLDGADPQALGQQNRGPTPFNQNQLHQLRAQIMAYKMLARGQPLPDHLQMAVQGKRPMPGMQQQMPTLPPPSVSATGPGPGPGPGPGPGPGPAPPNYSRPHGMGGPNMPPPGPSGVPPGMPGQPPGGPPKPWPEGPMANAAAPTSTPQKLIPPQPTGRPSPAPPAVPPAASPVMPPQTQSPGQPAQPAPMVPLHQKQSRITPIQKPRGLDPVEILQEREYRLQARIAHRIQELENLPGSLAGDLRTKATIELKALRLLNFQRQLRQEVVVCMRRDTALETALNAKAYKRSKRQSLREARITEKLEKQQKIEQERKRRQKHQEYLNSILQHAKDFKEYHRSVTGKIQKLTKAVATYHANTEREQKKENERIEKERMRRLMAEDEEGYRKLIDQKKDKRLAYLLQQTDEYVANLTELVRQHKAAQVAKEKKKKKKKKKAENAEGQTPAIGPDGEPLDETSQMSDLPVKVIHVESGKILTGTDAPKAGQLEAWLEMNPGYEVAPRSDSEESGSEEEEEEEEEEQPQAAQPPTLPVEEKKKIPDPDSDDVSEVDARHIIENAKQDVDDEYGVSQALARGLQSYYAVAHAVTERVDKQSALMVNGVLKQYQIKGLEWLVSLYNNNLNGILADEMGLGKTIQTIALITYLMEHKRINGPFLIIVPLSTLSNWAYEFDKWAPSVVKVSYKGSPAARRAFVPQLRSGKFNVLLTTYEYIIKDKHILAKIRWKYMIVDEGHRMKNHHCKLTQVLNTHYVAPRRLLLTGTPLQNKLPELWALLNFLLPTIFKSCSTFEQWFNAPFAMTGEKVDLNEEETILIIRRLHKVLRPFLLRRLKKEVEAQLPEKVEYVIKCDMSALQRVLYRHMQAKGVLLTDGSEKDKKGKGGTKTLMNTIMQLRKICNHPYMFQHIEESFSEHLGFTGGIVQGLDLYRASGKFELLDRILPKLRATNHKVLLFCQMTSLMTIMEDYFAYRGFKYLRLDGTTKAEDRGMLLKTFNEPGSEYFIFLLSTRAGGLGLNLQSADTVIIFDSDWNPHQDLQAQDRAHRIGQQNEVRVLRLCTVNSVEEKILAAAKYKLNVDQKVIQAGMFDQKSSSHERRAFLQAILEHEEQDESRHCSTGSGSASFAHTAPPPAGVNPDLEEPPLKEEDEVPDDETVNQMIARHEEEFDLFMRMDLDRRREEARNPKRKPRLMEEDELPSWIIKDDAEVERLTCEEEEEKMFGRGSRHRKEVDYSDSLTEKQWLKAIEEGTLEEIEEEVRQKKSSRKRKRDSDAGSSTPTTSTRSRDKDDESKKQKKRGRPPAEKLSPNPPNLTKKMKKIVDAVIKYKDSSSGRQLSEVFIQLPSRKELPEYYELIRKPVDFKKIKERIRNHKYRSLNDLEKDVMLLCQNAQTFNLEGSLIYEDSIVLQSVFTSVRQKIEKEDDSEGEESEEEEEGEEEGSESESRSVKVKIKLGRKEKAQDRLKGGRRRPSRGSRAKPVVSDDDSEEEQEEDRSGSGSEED
CREB-binding protein, sequence (Q92793 whole entry): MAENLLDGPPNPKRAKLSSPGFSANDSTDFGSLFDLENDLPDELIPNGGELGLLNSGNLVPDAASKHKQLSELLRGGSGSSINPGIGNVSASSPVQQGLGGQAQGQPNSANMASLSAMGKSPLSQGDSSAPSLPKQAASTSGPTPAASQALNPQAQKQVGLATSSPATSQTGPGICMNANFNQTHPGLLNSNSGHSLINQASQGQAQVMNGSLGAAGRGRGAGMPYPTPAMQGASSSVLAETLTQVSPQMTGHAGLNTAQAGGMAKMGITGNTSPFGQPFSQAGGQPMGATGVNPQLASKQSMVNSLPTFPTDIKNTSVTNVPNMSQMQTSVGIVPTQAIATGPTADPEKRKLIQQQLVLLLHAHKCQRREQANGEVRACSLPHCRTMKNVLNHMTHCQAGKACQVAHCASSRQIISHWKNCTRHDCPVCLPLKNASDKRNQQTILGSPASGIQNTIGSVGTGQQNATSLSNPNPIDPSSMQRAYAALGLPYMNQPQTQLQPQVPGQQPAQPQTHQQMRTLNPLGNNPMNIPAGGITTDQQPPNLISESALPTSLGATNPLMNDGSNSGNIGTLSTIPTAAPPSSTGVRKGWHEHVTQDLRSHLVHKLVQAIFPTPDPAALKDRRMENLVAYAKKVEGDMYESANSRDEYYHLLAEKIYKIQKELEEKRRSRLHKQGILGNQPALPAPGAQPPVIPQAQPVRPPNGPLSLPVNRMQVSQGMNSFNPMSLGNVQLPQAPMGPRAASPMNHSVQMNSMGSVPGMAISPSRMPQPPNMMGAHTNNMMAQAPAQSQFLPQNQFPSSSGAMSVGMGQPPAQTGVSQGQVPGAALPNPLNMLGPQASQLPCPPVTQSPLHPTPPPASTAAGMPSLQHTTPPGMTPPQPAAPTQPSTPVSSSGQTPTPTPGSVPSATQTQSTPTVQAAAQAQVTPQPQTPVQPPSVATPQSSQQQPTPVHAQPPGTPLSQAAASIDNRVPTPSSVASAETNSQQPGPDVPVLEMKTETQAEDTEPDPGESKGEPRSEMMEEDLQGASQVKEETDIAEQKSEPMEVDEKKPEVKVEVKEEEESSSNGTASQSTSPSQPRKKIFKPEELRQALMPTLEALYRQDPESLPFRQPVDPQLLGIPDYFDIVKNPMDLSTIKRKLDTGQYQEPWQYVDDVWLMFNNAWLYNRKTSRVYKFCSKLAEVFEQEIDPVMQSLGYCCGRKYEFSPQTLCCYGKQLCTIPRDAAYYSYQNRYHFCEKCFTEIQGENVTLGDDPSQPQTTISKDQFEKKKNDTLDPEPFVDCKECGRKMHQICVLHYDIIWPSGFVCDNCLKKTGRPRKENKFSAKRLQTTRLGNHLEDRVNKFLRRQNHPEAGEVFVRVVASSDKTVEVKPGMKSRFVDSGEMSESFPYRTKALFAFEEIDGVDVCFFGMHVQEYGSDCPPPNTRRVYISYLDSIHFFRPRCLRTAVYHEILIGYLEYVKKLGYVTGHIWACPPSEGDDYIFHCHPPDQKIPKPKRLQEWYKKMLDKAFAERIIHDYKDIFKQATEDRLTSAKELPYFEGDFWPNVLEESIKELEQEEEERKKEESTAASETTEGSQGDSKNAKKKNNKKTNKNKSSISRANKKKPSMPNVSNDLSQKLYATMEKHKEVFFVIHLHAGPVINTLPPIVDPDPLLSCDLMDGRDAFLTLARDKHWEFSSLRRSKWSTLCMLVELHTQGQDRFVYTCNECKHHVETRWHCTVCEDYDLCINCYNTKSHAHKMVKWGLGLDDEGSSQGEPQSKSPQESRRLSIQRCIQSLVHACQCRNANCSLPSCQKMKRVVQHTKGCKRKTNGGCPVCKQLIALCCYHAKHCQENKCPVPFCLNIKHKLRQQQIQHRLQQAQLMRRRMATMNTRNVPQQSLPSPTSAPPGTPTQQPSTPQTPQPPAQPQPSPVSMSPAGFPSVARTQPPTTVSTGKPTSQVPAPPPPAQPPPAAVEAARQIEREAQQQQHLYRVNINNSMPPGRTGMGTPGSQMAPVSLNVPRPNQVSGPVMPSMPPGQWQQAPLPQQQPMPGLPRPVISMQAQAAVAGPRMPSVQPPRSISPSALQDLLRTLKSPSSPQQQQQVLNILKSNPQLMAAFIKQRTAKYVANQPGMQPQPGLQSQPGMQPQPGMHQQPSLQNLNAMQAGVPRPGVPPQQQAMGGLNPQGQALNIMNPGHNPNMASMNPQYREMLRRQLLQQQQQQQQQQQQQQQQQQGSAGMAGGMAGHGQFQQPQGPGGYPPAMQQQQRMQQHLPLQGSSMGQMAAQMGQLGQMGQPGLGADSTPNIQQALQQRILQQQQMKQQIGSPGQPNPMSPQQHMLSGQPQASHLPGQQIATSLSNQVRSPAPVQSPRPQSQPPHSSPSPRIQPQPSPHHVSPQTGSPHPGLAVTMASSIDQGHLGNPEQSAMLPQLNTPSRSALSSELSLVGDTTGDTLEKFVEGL

For the molecule `Cc1noc2c1-c1ccccc1C(c1ccc(Cl)cc1)=N[C@H]2CC(N)=O` [PELABRESIB], the IC50 at CREB-binding protein is above 20 µM; in data set [9], above 20 µM; in data set [10], above 20 µM; in data set [11], above 15 µM. Also, in data set [1], the Cmax worked out at 24 µM. Also, in data set [2], the Vd came out at 1.3 L/kg. The predicted hepatic clearance is 30 mL/min/kg in [3] and 20 mL/min/kg in data set [4]. The predicted hepatic clearance (CLH) in data set [5] was 21 mL/min/kg. This molecule came in with a bioavailability in data set [6] of 45%. In [7], this molecule registered an AUC(0-inf) of 28 µM·h. Besides, in data set [8], the Tmax was 1.3 h. Further, the outcome in the data set with MV4-11 was Active. Further, in data set [12], the Activity result is “Non-Toxic”.
